In brackets after ≈: the same amount, converted by molar mass.

Nine compounds from ChEMBL document CHEMBL3414553, “Novel imidazo[2,1-b]-1,3,4-thiadiazoles as promising antifungal agents against clinical isolate of Cryptococcus neoformans” (2015) can be followed below.

Holding throughout (type): functional
Experiment [1] deals with Candida albicans. As to the kind of experiment: Antimicrobial activity against Candida albicans.
The test system of the next experiment is Candida tropicalis. Nature of the experiment: Antimicrobial activity against Candida tropicalis.
In experiment [2] the test system is Cryptococcus neoformans. As to the kind of experiment: Antimicrobial activity against […].
The next experiment relates to MCF7. Nature of the experiment: Cytotoxicity against human MCF7 cells.
The test system of the next experiment is MDA-MB-231. Nature of the experiment: Cytotoxicity against human MDA-MB-231 cells.
The test system of the next experiment is MDA-MB-468. As to the kind of experiment: Cytotoxicity against human MDA-MB-468 cells.
Experiment [3] is described as follows: Cytotoxicity against human OVCAR3 cells. Conditions: OVCAR-3.
Experiment [4] is described as follows: Cytotoxicity against human HL60 cells. Conditions: HL-60.
Experiment [5] deals with Candida albicans. Nature of the experiment: Antifungal activity against Candida albicans ATCC 90028 after 24 hrs by two-fold broth microdilution method. Conditions: ATCC 90028, 24 h. A digest of the protocol:
(§1)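 Strains subcultured one day before testing; colonies suspended in sterile water and adjusted to 0.5 McFarland (1.5 × 10^8 cfu/ml). Two-fold dilutions in MHB (medium pH 7.4 ± 0.1), final 200 to 0.39 µg/ml. Incubated 37 ± 1 °C for 24 h, then resazurin (0.4 mg/ml) added for a further 5 h. MIC read by colour: blue = no growth, pink = growth.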
For orientation: In broth dilution the organism is exposed to a series of concentrations in liquid medium.

Experiment [6] deals with Candida albicans. As to the kind of experiment: Antifungal activity against Candida albicans clinical isolate after 24 hrs by two-fold broth microdilution method. In a few lines: as §1
The test system of experiment [7] is Cryptococcus neoformans. As to the kind of experiment: Antifungal activity against […] ATCC 66031 after 24 hrs by two-fold broth microdilution method. Conditions: ATCC 66031, 24 h. A digest of the protocol:
as §1

The test system of experiment [8] is Cryptococcus neoformans. As to the kind of experiment: Antifungal activity against […] clinical isolate after 24 hrs by two-fold broth microdilution method. A digest of the protocol:
as §1

In a further experiment the test system is Aspergillus niger. Nature of the experiment: Antifungal activity against Aspergillus niger ATCC 16404 after 24 hrs by two-fold broth microdilution method. Conditions: ATCC 16404, 24 h. A digest of the protocol:
as §1

The subject of the next experiment is Staphylococcus aureus. Nature of the experiment: Antibacterial activity against Staphylococcus aureus ATCC 25923 after 24 hrs by two-fold broth microdilution method. The following applies: ATCC 25923, 24 h. A digest of the protocol:
as §1

The subject of a further experiment is Bacillus subtilis. Nature of the experiment: Antibacterial activity against Bacillus subtilis ATCC 6051 after 24 hrs by two-fold broth microdilution method. Conditions: ATCC 6051, 24 h. In a few lines:
as §1

Another experiment has as its system Escherichia coli. Nature of the experiment: Antibacterial activity against Escherichia coli ATCC 35218 after 24 hrs by two-fold broth microdilution method. Conditions: ATCC 35218, 24 h. A digest of the protocol: as §1
The next experiment relates to Pseudomonas aeruginosa. As to the kind of experiment: Antibacterial activity against Pseudomonas aeruginosa ATCC 27853 after 24 hrs by two-fold broth microdilution method. The following applies: ATCC 27853, 24 h. A digest of the protocol: as §1
For experiment [9], the system named is Mycobacterium tuberculosis. As to the kind of experiment: Antimicrobial activity against Mycobacterium tuberculosis H37Rv. A digest of the protocol: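 M. tuberculosis H37Rv grown 5 d in 7H9-Tw-OADC with 10-point two-fold serial dilutions from DMSO (final DMSO 2%). Top concentration 200 µM, or 50-fold below the stock for poorly soluble compounds. Controls: medium/DMSO background, 100 µM rifampicin for zero growth, DMSO for maximum growth, plus a rifampicin dose-response. Growth read by OD590 and fluorescence (Ex 560/Em 590).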

Take `COc1ccc(-c2nn3cc(-c4ccc(Br)cc4)nc3s2)cc1OC`: the figures for the MIC in the experiment with Candida albicans [1], in the experiment on Candida tropicalis and against Cryptococcus neoformans [2] were 6.25 µg/mL (≈ 15 µM), 12.5 µg/mL (≈ 30 µM) and 6.25 µg/mL (≈ 15 µM), respectively.

For the compound `COc1ccc(C(=O)/C=C2\C(=O)Nc3ccc(Cl)cc32)cc1OC`, the values for the GI50 in the experiment with MCF7, in the experiment on MDA-MB-231 and in the experiment on MDA-MB-468 were 3.95 µM, 8.54 µM and 4.76 µM, respectively.

With `CC1=NN2C(=NC(C)C2C(=O)NNc2ccc(O)cc2)S1` (stereo not given), the concentration for 50% growth inhibition (GI50) (in general, the concentration at which growth is held to half of that of the control) in experiment [3] came to 5.51 µM; in the experiment on MCF7, 4.51 µM; in experiment [4], 4.5 µM.

On to `O=C(/C=C/c1c(-c2ccc(Br)cc2)nc2sc(-c3ccccc3Cl)nn12)c1ccccc1`, for which the minimum inhibitory concentration (MIC) (in general, the lowest concentration found to suppress growth) against Candida albicans [5] is over 200 µg/mL; against Candida albicans [6] it was over 200 µg/mL; in the experiment on Cryptococcus neoformans [7], 12.5 µg/mL (≈ 24 µM); against Cryptococcus neoformans [8] it was 12.5 µg/mL (≈ 24 µM); against Aspergillus niger, over 200 µg/mL; against Staphylococcus aureus, over 200 µg/mL. Also, the minimal inhibitory concentration (MIC) was over 200 µg/mL in the experiment with Bacillus subtilis, 100 µg/mL (≈ 192 µM) in the experiment with Escherichia coli and over 200 µg/mL in the experiment on Pseudomonas aeruginosa.

On to `O=C(/C=C/c1c(-c2ccc(Br)cc2)nc2sc(-c3ccccc3Br)nn12)c1cccs1`, for which the minimum inhibitory concentration (MIC) in the experiment on Candida albicans [5] is over 200 µg/mL; with Candida albicans [6], over 200 µg/mL; in the experiment on Cryptococcus neoformans [7] it was 3.12 µg/mL (≈ 5.47 µM); against Cryptococcus neoformans [8], 12.5 µg/mL (≈ 21.9 µM); against Aspergillus niger, over 200 µg/mL; against Staphylococcus aureus, over 200 µg/mL. Further, the minimum inhibitory concentration (MIC) in the experiment with Bacillus subtilis, against Escherichia coli and against Pseudomonas aeruginosa was over 200 µg/mL each time.

As for `Cc1ccc(C(=O)/C=C/c2c(-c3ccc(Br)cc3)nc3sc(-c4ccccc4Br)nn23)cc1`, the minimum inhibitory concentration (MIC) was 200 µg/mL (≈ 345 µM) against Candida albicans [5]; over 200 µg/mL in the experiment on Candida albicans [6]; 1.56 µg/mL (≈ 2.69 µM) with Cryptococcus neoformans [7]; 12.5 µg/mL (≈ 21.6 µM) with Cryptococcus neoformans [8]; over 200 µg/mL in the experiment on Aspergillus niger; 100 µg/mL (≈ 173 µM) against Staphylococcus aureus. For the same compound, the MIC with Bacillus subtilis, with Escherichia coli and against Pseudomonas aeruginosa was over 200 µg/mL in each case.

`O=C(/C=C/c1c(-c2ccc(Br)cc2)nc2sc(-c3ccccc3Br)nn12)c1ccccc1`: the MIC was 200 µg/mL (≈ 354 µM) in the experiment on Candida albicans [5]; over 200 µg/mL against Candida albicans [6]; 1.56 µg/mL (≈ 2.76 µM) in the experiment on Cryptococcus neoformans [7]; 6.25 µg/mL (≈ 11.1 µM) with Cryptococcus neoformans [8]; over 200 µg/mL against Aspergillus niger; 200 µg/mL (≈ 354 µM) in the experiment with Staphylococcus aureus. Also, the minimum inhibitory concentration (MIC) in the experiment on Bacillus subtilis, against Escherichia coli and in the experiment on Pseudomonas aeruginosa was over 200 µg/mL each time.

On to `Cc1ccc(C(=O)/C=C/c2c(-c3ccc(Br)cc3)nc3sc(-c4ccccc4Cl)nn23)cc1`, for which the minimum inhibitory concentration (MIC) in the experiment with Candida albicans [5] is 50 µg/mL (≈ 93.5 µM); with Candida albicans [6] it was over 200 µg/mL; in the experiment on Cryptococcus neoformans [7], 50 µg/mL (≈ 93.5 µM); against Cryptococcus neoformans [8], 100 µg/mL (≈ 187 µM); against Aspergillus niger, over 200 µg/mL; against Staphylococcus aureus it was 200 µg/mL (≈ 374 µM). Also, the MIC in the experiment on Bacillus subtilis, with Escherichia coli and with Pseudomonas aeruginosa was over 200 µg/mL each time.

Take `O=C(NN=C1CCCCC1)c1ccncc1`: it took 30 µg/mL (≈ 138 µM) to inhibit growth in [9] (MIC).
